Rows were chosen to be rich in hits. Some 4.9% of all compounds tested hit in one or more screens of this group.
NF-kB expr up: activators of NF-kB expression in neurons, primary screen, cell-based, HTS. human neuronal cells, NF-kB reporter expression; hits give high values. fold change at 12.5 µM. 190,000 tested, 1.6% active; in the data active means fold change above about 3.3
STAT3 inh-1: IL-6 driven STAT3 reporter inhibitors, primary screen, U3A cells, luciferase, luminescence, MLSCN library; IL-6 STAT3-luciferase reporter; host cell line lacks STAT1; inhibition, % at 5.5 µM; 190,000 tested, 0.89% active; AID 862, 2007;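 active means inhibition above the mean inhibition across all screened compounds plus 3 SD, cut at about 44% in these data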;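 further: 0% = DMSO only wells and 100% = 100 µM nifuroxazide control wells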
APP 5'UTR act: activators of APP 5'UTR luciferase reporter, primary screen, SH-SY5Y cells. SH-SY5Y APP 5'UTR luciferase reporter, luminescence; zero percent = DMSO vehicle wells. activation, % at 2 µM. 190,000 tested, 1% active. AID 1276, 2008;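 active means activation above a set limit, based on mean plus 3 SD of controls, cut at about 140% in these data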
STAT1 blocker: STAT1 signaling inhibitors, primary screen, cell-based, HTS, luciferase reporter; AID 920, 2007; inhibition, % at 5.5 µM; NIH 3T3 STAT1-luciferase reporter, IFN-gamma, luminescence; 200,000 tested, 0.35% active;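 active means inhibition above a set limit, the mean inhibition across all tested compounds plus 3 SD, cut at about 34% in these data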;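 further: 0% = IFN-gamma with DMSO and 100% = IFN-gamma with 300 µM nifuroxazide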
STAT1 activator: STAT1 signaling activators, primary screen, cell-based, HTS, luciferase reporter; 200,000 tested, 2.6% active; NIH 3T3 STAT1-luciferase reporter, IFN-gamma, luminescence; 100% = IFN-gamma alone, no compound; activation (% of control), % at 5.5 µM; AID 932, 2007;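 active means activation above the screen-wide mean activation plus 3 SD, cut at about 130% in these data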;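 further: raw ratio to IFN-gamma control signal so 100% means no change and 0% no light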
STAT3 activator: IL-6 driven STAT3 reporter potentiators, primary screen, U3A cells, luciferase, luminescence, MLSCN library; IL-6 STAT3-luciferase reporter; 100% = signal with IL-6 EC80 alone; activation (% of control), % at 5.6 µM; 190,000 tested, 0.91% active; AID 871, 2007;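 active means activation above the screen-wide mean of compound activation plus 3 SD, cut at about 130% in these data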;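 further: 0% = background luminescence of wells with medium and substrate only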
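Test system: Human STAT1-deficient U3A cells with stable STAT3-luciferase reporter | Also added: Interleukin-6, 33 ng/mL | Timing: Compound pre-incubation 1 h before IL-6, then 6 h stimulation at 37 °C | Technique: Luciferase reporter luminescence | Read-out: Percent of IL-6-only median luminescence | Benchmarks: IL-6-only wells as 100% reference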
STAT3 inh-2: STAT3 reporter inhibitors, retest of hits, confirmation, U3A cells, luciferase, luminescence; shares compounds with STAT3 inh-1; IL-6 STAT3 luciferase reporter; cell line lacks STAT1; inhibition, % at 5.7 µM; 1,200 tested, 45% active; AID 1265, 2008;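 active means inhibition above the hit cutoff computed for the primary STAT3 screen, cut at about 44% in these data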;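 further: 0% = IL-6 plus DMSO and 100% = IL-6 plus nifuroxazide control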
NFkB inh 2: NF-kB reporter inhibitors in human cells, confirmation, counter-screen for STAT3 inhibitor project, cell-based, HEK293T, luciferase, TNF-alpha stimulus | shares compounds with STAT3 inh-1 | TNF-alpha induced | inhibition, % at 5.7 µM | 1,200 tested, 36% active | AID 1308, 2008;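 active means inhibition above the mean of solvent-only control wells plus 3 SD, cutoff set per campaign, cut at about 13% in these data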;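 further: 0% = TNF-alpha with DMSO and 100% = TNF-alpha with MG high control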
STAT1 inh 2: STAT1 reporter inhibitors, IFN-gamma induced, confirmation, counter-screen for STAT3 inhibitor project, cell-based, NIH 3T3, luciferase luminescence; AID 1317, 2008; 1,200 tested, 27% active; inhibition, % at 5.7 µM; NIH 3T3 STAT1-luciferase reporter; shares compounds with STAT3 inh-1;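 active means inhibition above the mean plus 3 SD of solvent-only control wells, limit set per screening run, cut at about 16% in these data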;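 further: 0% = DMSO with IFN-gamma and 100% = nifuroxazide control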
Active calls of the source: *; · = not tested or not shown.

SMILES	NF-kB expr up	STAT3 inh-1	APP 5'UTR act	STAT1 blocker	STAT1 activator	STAT3 activator	STAT3 inh-2	NFkB inh 2	STAT1 inh 2
CCOc1ccc(C(=O)Nc2cc(C)on2)cc1	3.6*	46*	109	-4	104	66	2	-23	-52
CCC(O)C1CCN(C(=O)c2cc(COc3ccc4ncccc4c3)on2)CC1 (centres undefined)	0.82	84*	-4	33	68	32	84*	29*	27*
Clc1ccc(-c2nnc(NC3=NCCCCC3)o2)cc1	1.7	80*	152*	26	77	32	48*	19*	-48
CC(=O)N1N=C(c2ccco2)CC1c1ccc(C)cc1 (centres undefined)	1.1	8	-16	8	93	94	·	·	·
O=C(c1ccccc1)c1cnc(-c2ccccc2)s1	9.9*	52*	157*	-33	130*	59	17	-30	-77
O=C(N/N=C1/CCCc2ccccc21)C(c1ccccc1)c1ccccc1	1.1	1	-8	1	99	103	·	·	·
Clc1ccc(CCNc2ncnc3nc[nH]c23)cc1	0.97	52*	-2	3	98	61	35	1	-13
Cc1ccnc(NC(=O)Nc2cccc(F)c2)c1	8.6*	46*	198*	-41	138*	62	-7	-28	-130
CCOC(=O)Cc1ccc(NCc2ccc(Cl)cc2)cc1	1.4	-6	-6	-4	102	107	·	·	·
COc1cc(NC(=O)C2CC2)c(OC)cc1NC(=O)CCC(=O)NC1CCN(Cc2ccccc2)CC1	0.92	1	10	8	92	105	·	·	·
Nc1ccc(C(=O)Nc2nc3ccccc3s2)cc1	3.9*	51*	160*	-28	125	62	2	-40	-173
O=C(CSc1nnc(-c2ccccc2)n1Cc1ccccc1)NNC(=O)c1ccccc1O	0.81	-10	0	-9	108	113	·	·	·
Cc1c(C(=O)OCCOc2ccccc2)[nH]c2c1C(=O)CCC2	3.5*	59*	87	-19	117	52	29	-18	-107
CCOC(=O)c1c(N)sc(C(=O)Nc2ccc3c(c2)OCO3)c1C	5.5*	85*	117	24	76	31	31	17*	-62
O=C(Oc1ccccc1N1C(=O)C2CC=CCC2C1=O)c1ccc(Br)cc1 (centres undefined)	1.4	-7	-4	10	91	101	·	·	·
Cc1ccc(OCc2nc(-c3cccs3)no2)c([N+](=O)[O-])c1	11*	50*	198*	0	98	61	-53	-27	-152
CC(C)OCCCNc1ncnc2c1[nH]c1ccccc12	0.54	66*	-1	29	73	45	62*	18*	32*
CCOc1cc(C(=O)Nc2cc(C)on2)cc(OCC)c1OCC	0.99	3	10	5	95	100	·	·	·
COc1ccc(C2=NN(C(=O)CN3CCCCC3)C(c3ccc(C)cc3)C2)cc1 (centres undefined)	0.85	-1	9	-3	100	105	·	·	·
O=C(/C=C/c1ccc(Cl)cc1Cl)Nc1cccc(S(=O)(=O)NC2=NCCC2)c1	7.2*	52*	79	22	78	57	33	6	-5
Cc1sc2ncnc(NCC3COc4ccccc4O3)c2c1C (centres undefined)	0.48	74*	-8	27	76	36	83*	32*	23*
COc1ccc(NC(=O)NCCCN2CCCC2=O)c(OC)c1	1.2	-2	-3	7	94	103	·	·	·
CC(C)Oc1ccc(C(=O)Nc2ccc(N(C)C)cc2)cc1	2.5	54*	49	-10	109	61	35	-9	-36
CCc1nnc(NC(=O)c2ccc(OC)cc2OC)s1	2.2	49*	111	-47	143*	57	13	-28	-118
c1ccc(-c2cnc(-c3ccccc3)nc2)cc1	9.4*	54*	79	-24	123	57	26	2	-68
SMILES	NF-kB expr up	STAT3 inh-1	APP 5'UTR act	STAT1 blocker	STAT1 activator	STAT3 activator	STAT3 inh-2	NFkB inh 2	STAT1 inh 2
Cc1[nH]n2c(=O)c3c(nc2c1-c1ccc(F)cc1)CCCC3	1.3	8	-5	-1	99	97	·	·	·
Cn1c(=O)n(C)c2cc(NS(=O)(=O)c3ccc4c(c3)CCCC4)ccc21	0.88	53*	-1	18	84	59	41	8	20*
COc1ccc(C(=O)CSc2nnc(Cn3cnc4ccccc43)o2)cc1	0.69	73*	11	10	91	42	49*	14*	2
O=C(Nc1ccc(-c2nc3ccccc3o2)cc1)c1ccc2c(c1)OCO2	1.1	20	3	-10	109	82	·	·	·
COc1ccccc1S(=O)(=O)CC(O)COc1ccc(C#N)cc1 (centres undefined)	1.2	0	-14	8	91	101	·	·	·
CN(C)CCNC(NC(=O)c1cccs1)C(Cl)(Cl)Cl (centres undefined)	1.1	-4	1	-2	102	102	·	·	·
CCOc1ccc(-c2c[n+]3c(n2-c2ccccc2)CCCCC3)cc1	0.54	56*	22	28	74	51	73*	5	28*
Cc1ccc(OCCN2CCN(C(=O)CCC(=O)Nc3nnc(C(C)C)s3)CC2)cc1	1.7	50*	-16	9	92	62	42	7	3
c1ccc2oc(C3=NNC(=NC4CC4)SC3)cc2c1	2.4	57*	·	-19	117	51	23	-19	-54
CCCCCCCOc1ccc(-c2ccc(C#N)cn2)cc1	1.1	-1	6	-9	108	99	·	·	·
CN(CCCC(=O)Nc1ccncc1)S(=O)(=O)c1ccc(Cl)cc1	0.77	47*	0	13	88	62	39	0	21*
COc1ccc(C(=O)OCC(=O)c2ccc(C3CCCCC3)cc2)cc1	1.1	39	25	4	97	70	·	·	·
COc1ccc(-n2nc(C#N)c(Cl)cc2=O)cc1	0.16	20	-95	20	81	90	·	·	·
O=C(NC(=S)Nc1ccccc1N1CCCCC1)c1ccccc1	1.4	-1	12	-10	108	104	·	·	·

Screening results as filed in PubChem.
